Laboratory results reported in ChEMBL document CHEMBL3352666, “Human Toll-like receptor 8-selective agonistic activities in 1-alkyl-1H-benzimidazol-2-amines” (J Med Chem, 2014).
Activity calls are given as the source filed them.

Experiments:
Assay type in all cases: cell-based
[1] = molecular target: Toll-like receptor 2 (Homo sapiens) (UniProt O60603); experiment: Agonist activity at human TLR2 stably expressed in HEK293 cells co-expressing secreted alkaline phosphatase assessed as NF-kappaB induction by liquid handler-assisted reporter gene assay
Sequence of Toll-like receptor 2 (Homo sapiens) (O60603 whole entry): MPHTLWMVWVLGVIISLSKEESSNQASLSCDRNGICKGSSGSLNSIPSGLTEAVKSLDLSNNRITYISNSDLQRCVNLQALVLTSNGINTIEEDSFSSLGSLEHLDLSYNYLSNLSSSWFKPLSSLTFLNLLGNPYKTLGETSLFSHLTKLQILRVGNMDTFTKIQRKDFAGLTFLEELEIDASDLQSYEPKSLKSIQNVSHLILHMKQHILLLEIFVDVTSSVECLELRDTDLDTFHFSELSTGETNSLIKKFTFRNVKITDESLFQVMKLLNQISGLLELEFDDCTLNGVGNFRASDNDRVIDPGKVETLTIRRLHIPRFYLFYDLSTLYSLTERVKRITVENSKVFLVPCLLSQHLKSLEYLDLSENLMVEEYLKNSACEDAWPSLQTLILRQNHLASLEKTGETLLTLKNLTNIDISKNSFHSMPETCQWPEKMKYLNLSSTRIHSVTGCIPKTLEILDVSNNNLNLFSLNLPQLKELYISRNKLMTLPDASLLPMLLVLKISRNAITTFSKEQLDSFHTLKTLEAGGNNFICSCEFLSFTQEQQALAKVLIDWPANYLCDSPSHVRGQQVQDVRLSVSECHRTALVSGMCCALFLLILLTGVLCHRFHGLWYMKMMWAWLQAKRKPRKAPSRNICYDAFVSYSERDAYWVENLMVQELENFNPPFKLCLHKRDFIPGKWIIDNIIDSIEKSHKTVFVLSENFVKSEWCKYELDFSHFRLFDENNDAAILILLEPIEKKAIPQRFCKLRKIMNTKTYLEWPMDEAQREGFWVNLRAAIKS
Outline: (§1)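 HEK293 reporter cells stably co-transfected with the respective human TLR or NOD receptor plus NF-κB/AP-1-driven secreted alkaline phosphatase, kept in selection medium. About 10^5 cells/ml were incubated with graded concentrations of test compound in 384-well format. Supernatant sAP was read colorimetrically at 620 nm with an alkaline phosphatase-specific chromogen in detection medium.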

[2] = molecular target: Toll-like receptor 3 (Homo sapiens) (UniProt O15455); experiment: Agonist activity at human TLR3 stably expressed in HEK293 cells co-expressing secreted alkaline phosphatase assessed as NF-kappaB induction by liquid handler-assisted reporter gene assay; outline: as §1
Sequence of Toll-like receptor 3 (Homo sapiens) (O15455 whole entry): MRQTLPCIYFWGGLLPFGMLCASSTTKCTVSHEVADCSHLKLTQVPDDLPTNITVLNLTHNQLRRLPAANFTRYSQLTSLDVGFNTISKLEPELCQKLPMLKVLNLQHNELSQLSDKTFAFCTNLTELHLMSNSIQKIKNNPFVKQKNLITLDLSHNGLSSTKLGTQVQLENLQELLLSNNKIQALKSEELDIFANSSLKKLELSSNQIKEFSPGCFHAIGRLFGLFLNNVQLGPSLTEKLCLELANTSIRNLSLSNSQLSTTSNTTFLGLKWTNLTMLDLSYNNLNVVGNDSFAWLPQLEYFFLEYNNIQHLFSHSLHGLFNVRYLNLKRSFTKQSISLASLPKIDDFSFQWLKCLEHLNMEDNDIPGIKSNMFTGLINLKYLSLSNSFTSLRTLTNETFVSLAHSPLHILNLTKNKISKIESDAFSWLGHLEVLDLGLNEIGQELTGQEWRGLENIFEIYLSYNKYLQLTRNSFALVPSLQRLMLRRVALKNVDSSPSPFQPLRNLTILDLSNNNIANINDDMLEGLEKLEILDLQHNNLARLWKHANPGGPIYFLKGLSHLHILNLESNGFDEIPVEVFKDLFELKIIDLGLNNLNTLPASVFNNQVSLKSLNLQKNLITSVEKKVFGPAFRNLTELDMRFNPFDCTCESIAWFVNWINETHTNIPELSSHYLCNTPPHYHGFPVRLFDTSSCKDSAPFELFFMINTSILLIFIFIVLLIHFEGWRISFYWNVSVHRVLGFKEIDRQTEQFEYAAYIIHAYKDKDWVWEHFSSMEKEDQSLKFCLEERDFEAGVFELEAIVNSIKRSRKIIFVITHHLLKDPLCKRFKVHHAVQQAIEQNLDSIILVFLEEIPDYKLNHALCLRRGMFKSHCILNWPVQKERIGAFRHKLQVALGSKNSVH

[3] = molecular target: Toll-like receptor 4 (Homo sapiens) (UniProt O00206); experiment: Agonist activity at human TLR4 stably expressed in HEK293 cells co-expressing secreted alkaline phosphatase assessed as NF-kappaB induction by liquid handler-assisted reporter gene assay; outline: as §1
Sequence of Toll-like receptor 4 (Homo sapiens) (O00206 whole entry): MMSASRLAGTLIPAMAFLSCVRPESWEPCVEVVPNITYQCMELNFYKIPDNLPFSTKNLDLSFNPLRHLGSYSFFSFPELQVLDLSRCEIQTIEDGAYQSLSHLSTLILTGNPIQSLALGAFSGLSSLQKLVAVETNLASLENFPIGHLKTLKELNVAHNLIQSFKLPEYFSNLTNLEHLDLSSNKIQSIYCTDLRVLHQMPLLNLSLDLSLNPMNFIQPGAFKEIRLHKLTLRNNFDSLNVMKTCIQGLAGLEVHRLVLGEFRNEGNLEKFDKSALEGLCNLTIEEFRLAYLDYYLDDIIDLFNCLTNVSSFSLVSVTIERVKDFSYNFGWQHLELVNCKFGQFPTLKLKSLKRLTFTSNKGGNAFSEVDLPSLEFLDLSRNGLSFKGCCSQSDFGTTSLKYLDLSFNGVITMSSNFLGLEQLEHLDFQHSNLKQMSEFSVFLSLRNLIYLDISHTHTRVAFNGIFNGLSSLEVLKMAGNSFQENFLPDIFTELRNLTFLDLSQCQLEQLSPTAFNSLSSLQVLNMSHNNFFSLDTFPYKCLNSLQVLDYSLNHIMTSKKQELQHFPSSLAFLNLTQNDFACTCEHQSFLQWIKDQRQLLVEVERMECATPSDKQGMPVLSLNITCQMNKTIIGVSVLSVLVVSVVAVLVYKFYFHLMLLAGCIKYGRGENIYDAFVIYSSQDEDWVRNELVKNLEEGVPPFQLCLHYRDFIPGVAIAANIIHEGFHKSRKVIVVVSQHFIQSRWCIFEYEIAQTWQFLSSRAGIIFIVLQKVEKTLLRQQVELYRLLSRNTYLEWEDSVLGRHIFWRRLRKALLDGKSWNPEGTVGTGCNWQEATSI

[4] = molecular target: Toll-like receptor 5 (Homo sapiens) (UniProt O60602); experiment: Agonist activity at human TLR5 stably expressed in HEK293 cells co-expressing secreted alkaline phosphatase assessed as NF-kappaB induction by liquid handler-assisted reporter gene assay; outline: as §1
Sequence of Toll-like receptor 5 (Homo sapiens) (O60602 whole entry): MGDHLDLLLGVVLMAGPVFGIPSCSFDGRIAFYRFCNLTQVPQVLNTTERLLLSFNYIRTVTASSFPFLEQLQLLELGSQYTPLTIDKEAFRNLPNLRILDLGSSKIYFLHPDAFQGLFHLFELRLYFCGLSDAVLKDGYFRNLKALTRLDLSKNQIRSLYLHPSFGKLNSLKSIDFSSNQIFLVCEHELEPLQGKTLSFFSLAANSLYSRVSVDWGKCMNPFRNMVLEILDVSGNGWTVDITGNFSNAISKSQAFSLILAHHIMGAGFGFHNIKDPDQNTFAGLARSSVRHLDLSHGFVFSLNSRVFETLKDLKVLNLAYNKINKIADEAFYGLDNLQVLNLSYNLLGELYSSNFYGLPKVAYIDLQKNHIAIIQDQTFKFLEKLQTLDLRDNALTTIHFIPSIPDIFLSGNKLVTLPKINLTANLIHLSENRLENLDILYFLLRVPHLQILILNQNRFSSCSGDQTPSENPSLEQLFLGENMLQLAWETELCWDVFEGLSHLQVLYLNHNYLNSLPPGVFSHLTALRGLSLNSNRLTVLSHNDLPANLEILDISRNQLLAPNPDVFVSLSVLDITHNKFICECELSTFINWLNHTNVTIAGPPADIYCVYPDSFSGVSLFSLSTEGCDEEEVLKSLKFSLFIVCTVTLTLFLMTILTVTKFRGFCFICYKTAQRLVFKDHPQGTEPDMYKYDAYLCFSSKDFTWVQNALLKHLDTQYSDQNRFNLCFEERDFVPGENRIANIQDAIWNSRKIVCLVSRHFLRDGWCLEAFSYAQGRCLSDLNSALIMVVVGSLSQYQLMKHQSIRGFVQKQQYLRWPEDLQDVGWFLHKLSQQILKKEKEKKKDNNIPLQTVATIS

[5] = molecular target: T1, Toll-like receptor 7 (Homo sapiens) (UniProt Q9NYK1); experiment: Agonist activity at human TLR7 stably expressed in HEK293 cells co-expressing secreted alkaline phosphatase assessed as NF-kappaB induction by liquid handler-assisted reporter gene assay; outline: as §1
T1 sequence (whole entry): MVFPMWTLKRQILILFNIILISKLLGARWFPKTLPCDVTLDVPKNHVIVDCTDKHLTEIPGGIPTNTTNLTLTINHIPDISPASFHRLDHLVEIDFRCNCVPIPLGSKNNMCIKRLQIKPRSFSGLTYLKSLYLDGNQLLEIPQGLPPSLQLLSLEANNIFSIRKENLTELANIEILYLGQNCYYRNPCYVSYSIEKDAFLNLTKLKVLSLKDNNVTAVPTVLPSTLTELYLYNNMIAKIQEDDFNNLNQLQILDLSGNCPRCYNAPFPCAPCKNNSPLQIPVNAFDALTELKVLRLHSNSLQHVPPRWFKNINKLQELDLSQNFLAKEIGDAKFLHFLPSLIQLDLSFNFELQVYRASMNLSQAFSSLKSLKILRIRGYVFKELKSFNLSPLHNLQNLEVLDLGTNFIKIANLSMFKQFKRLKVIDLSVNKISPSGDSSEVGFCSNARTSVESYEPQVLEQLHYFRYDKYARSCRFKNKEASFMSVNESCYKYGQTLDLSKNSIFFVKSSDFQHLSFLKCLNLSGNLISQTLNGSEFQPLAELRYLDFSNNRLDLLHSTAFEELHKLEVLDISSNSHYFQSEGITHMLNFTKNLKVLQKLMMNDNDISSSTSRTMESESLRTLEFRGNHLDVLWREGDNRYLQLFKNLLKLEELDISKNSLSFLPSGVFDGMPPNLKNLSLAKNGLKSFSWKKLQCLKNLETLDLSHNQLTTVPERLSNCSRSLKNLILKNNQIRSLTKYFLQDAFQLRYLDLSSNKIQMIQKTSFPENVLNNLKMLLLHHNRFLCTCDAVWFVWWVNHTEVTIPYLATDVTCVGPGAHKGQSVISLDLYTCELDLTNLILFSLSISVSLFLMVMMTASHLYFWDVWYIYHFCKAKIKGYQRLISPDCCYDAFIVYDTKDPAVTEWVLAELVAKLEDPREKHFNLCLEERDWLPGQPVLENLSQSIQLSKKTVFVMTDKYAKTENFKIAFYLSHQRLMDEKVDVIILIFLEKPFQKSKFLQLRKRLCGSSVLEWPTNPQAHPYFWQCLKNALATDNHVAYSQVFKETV

[6] = molecular target: T2, Toll-like receptor 9 (Homo sapiens) (UniProt Q9NR96); experiment: Agonist activity at human TLR9 stably expressed in HEK293 cells co-expressing secreted alkaline phosphatase assessed as NF-kappaB induction by liquid handler-assisted reporter gene assay; outline: as §1
T2 sequence (whole entry): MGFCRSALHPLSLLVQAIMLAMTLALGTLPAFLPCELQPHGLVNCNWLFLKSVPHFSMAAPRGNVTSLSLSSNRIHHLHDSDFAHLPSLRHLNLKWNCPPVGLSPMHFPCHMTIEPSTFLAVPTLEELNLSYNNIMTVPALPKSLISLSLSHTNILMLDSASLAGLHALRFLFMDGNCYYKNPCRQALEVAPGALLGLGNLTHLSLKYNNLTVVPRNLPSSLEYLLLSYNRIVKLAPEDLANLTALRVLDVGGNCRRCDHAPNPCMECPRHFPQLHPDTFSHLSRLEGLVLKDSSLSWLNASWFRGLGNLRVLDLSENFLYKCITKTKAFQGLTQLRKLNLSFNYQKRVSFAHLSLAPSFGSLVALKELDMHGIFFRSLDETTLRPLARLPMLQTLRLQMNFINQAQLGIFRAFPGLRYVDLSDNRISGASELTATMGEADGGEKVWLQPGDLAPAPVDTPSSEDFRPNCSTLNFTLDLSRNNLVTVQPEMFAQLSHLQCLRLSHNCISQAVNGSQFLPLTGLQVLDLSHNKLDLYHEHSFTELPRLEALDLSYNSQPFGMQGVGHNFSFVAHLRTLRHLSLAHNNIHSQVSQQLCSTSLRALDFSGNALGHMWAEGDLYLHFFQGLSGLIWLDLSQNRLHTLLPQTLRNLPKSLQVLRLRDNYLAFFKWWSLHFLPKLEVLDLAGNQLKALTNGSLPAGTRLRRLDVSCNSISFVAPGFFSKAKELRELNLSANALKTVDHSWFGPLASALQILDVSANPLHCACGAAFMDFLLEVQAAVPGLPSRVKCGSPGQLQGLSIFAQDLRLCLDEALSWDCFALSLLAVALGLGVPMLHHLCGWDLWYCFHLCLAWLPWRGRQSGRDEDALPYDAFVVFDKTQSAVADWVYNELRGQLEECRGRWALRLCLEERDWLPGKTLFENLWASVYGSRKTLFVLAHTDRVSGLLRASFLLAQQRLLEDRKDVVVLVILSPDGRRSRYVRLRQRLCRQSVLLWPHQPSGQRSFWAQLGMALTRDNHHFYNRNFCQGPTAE

[7] = molecular target: T3, Nucleotide-binding oligomerization domain-containing protein 1 (Homo sapiens) (UniProt Q9Y239); experiment: Agonist activity at human NOD1 stably expressed in HEK293 cells co-expressing secreted alkaline phosphatase assessed as NF-kappaB induction by liquid handler-assisted reporter gene assay; outline: as §1
T3 sequence (whole entry): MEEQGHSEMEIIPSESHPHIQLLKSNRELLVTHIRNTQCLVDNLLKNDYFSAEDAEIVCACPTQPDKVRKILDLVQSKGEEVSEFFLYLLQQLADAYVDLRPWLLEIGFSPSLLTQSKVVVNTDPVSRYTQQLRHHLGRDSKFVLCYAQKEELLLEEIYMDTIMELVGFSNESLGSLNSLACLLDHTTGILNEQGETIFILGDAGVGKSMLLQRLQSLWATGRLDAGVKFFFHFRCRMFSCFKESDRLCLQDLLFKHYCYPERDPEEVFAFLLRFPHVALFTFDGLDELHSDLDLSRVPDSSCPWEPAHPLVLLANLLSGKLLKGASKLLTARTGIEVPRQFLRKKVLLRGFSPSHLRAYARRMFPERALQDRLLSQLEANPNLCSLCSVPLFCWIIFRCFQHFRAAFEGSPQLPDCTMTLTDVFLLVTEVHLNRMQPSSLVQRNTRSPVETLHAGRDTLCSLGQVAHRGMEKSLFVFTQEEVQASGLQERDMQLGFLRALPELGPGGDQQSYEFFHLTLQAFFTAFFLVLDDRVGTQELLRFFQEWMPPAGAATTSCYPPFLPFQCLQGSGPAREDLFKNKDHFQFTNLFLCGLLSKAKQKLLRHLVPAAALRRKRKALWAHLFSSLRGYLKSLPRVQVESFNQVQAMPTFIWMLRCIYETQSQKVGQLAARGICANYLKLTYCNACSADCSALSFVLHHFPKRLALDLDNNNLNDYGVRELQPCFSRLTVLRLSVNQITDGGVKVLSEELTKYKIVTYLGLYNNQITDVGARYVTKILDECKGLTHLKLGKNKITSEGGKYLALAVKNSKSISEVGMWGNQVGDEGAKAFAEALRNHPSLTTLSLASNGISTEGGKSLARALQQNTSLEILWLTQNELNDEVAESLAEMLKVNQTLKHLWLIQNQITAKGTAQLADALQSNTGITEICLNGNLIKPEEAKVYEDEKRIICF

[8] = molecular target: Nucleotide-binding oligomerization domain-containing protein 2 (Homo sapiens, UniProt Q9HC29); experiment: Agonist activity at human NOD2 stably expressed in HEK293 cells co-expressing secreted alkaline phosphatase assessed as NF-kappaB induction by liquid handler-assisted reporter gene assay; outline: as §1
Sequence of Nucleotide-binding oligomerization domain-containing protein 2 (Q9HC29 whole entry, the tested form may be a part): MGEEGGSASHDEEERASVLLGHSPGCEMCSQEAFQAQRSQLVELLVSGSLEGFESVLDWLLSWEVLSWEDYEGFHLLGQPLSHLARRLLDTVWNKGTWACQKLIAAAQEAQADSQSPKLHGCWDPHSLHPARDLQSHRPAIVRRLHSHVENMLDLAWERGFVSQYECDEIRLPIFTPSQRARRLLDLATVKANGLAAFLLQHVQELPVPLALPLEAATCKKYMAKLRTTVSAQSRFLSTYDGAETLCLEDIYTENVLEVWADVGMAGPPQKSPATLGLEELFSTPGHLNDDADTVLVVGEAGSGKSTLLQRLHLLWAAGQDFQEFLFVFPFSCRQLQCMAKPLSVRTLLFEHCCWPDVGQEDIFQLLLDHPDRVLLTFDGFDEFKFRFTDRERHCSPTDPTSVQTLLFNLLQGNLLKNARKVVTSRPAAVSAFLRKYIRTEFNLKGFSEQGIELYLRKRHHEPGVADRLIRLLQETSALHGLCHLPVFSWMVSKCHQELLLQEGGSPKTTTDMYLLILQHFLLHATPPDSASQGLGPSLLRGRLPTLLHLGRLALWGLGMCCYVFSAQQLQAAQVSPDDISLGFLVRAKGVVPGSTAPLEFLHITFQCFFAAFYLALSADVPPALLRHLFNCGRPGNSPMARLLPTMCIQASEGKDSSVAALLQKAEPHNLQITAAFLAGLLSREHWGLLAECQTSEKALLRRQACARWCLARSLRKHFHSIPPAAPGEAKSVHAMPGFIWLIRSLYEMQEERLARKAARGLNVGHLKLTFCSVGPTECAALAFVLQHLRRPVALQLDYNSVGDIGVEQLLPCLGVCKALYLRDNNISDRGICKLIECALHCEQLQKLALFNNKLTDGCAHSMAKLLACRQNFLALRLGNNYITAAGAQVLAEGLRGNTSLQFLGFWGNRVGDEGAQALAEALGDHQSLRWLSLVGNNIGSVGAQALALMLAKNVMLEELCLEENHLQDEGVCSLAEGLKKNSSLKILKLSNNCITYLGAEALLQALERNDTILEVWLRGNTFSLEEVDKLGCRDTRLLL

Measured: Activity

CCCCCCn1c(N)nc2ccccc21
inactive: all assays above

CCCCCn1c(N)nc2c(O)cccc21
inactive: all assays above

CCCCCn1c(N)nc2cccc(C)c21
inactive: all assays above

CCCCCn1c(N)nc2c(CC)cccc21
inactive: all assays above

CCCCCn1c(N)nc2c(N)cccc21
inactive: all assays above

CCCCCn1c(N)nc2c(N(C)C)cccc21
inactive: all assays above

CCCCCn1c(N)nc2c3ccccc3ccc21
inactive: all assays above

CCCCCn1c(N)nc2ccccc21
inactive: all assays above

CCCCCn1c(N)nc2ccc(C)cc21
inactive: all assays above

CCCCCn1c(N)nc2cc(C)ccc21
inactive: all assays above
